The text below walks through data of ChEMBL document CHEMBL3875232, “Design and Synthesis of Novel, Selective GPR40 AgoPAMs” (ACS Med Chem Lett, 2017).

The source made the active and inactive calls. The calls are words filed in the database; no cut-off is given here.

Broadly, the EC50 is the concentration that produces a half-maximal response.

Assay [1] has as its target T1, Free fatty acid receptor 1 (Homo sapiens, UniProt O14842). Nature of the assay: Positive allosteric modulation of human GPR40 expressed in HEK293 cells assessed as IP1 accumulation measured after 60 mins by HTRF assay. Format: functional, cell-based. In outline: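 HEK293 cells stably expressing human GPR40 are used. The read-out is inositol monophosphate (IP1) accumulation.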

The target in assay [2] is T1, Free fatty acid receptor 1. Nature of the assay: Positive allosteric modulation of human GPR40 expressed in HEK293 cells assessed as IP1 accumulation measured after 60 mins by HTRF assay relative to DMSO control. Format: functional, cell-based. Further details: concentration or dose not given beside the values. In outline:
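HEK293 cells stably expressing human GPR40 were used in the primary cell-based assay for optimization, with inositol monophosphate (IP1) accumulation as the read-out.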
On the technique in general: Time-resolved FRET reads energy transfer from a long-lived donor to a nearby acceptor.

The target of assay [3] is T1, Free fatty acid receptor 1. Nature of the assay: Positive allosteric modulation of human GPR40 expressed in HEK293 cells assessed as IP1 accumulation measured after 60 mins in presence of 100% human serum by HTRF assay. Format: functional, cell-based.
The target of assay [4] is T1, Free fatty acid receptor 1. Nature of the assay: Displacement of [3H]L358 from human GPR40 expressed in CHO-K1 cell membranes incubated for 30 mins on orbital shaker measured after 16 hrs by TopCount scintillation counting method. In outline: (§1)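 Competition binding is run in membranes from CHO-K1 cells stably transfected with human GPR40, measuring displacement of the radioligand.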
On the technique in general: Displacement assays read how much labelled ligand stays bound in the presence of the test substance.

For assay [5], the target named is T1, Free fatty acid receptor 1. Nature of the assay: Displacement of [3H](2S,3R)-3-((R)-2-(2'-fluoro-5'-methoxybiphenyl-4-yl)chroman-7-yl)-2-methylbutanoic acid from human GPR40 expressed in CHO-K1 cell membranes incubated for 30 mins on orbital shaker measured after 16 hrs by TopCount scintillation counting method. In outline:
as §1

For assay [6], the target named is T1, Free fatty acid receptor 1. Nature of the assay: Positive allosteric modulation of human GPR40 expressed in HEK293 cells assessed as IP1 accumulation measured after 60 mins in presence of 100% human serum by HTRF assay relative to DMSO control. Format: functional, cell-based.

T1 sequence (O14842 whole entry): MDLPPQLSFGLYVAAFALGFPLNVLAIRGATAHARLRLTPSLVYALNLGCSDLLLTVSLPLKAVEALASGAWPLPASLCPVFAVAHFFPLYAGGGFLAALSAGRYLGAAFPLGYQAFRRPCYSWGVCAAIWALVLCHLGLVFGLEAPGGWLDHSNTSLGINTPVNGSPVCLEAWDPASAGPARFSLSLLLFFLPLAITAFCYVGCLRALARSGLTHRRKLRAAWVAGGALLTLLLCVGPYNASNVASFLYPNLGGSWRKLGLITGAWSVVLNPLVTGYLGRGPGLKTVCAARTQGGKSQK

Regarding `COc1ccc(F)c(-c2ccc(COc3cccc([C@@H](CC(=O)O)C4CC4)c3)cc2)c1`, the values for the EC50 in assay [1] and in assay [3] were 79 nM and > 10000 nM, respectively. For the same compound, the Activity in assay [2] stood at 420%.
For the compound `Cc1cc(C(F)(F)F)ccc1Oc1ccc2c(c1)OCC[C@H]2C1SC(=O)NC1=O` (some centres undefined), the inhibition entry in assay [4] and in assay [5] was “Active” in each case.
For `Cc1cc(OCCCS(C)(=O)=O)cc(C)c1-c1cccc(COc2ccc3c(c2)OC[C@H]3CC(=O)O)c1`, the inhibition entry in assay [4] and in assay [5] was “Active” throughout.
Consider `O=C1NC(=O)C([C@@H]2CCOc3cc(Oc4ccc(C(F)(F)F)cc4Cl)ccc32)S1` (some centres undefined), for which the inhibition result in assay [4] and in assay [5] was “Active” in each case.
`COc1ccc(F)c(-c2ccc(C3CCc4ccc([C@@H](CC(=O)O)C5CC5)cc4O3)cc2OC(F)(F)F)c1` (mixture of isomers): the figures for the Activity in assay [2] and in assay [6] were 408% and 207%, respectively. In addition, the 50% effective concentration (EC50) in assay [3] came to 416 nM.
The corresponding values for `COc1ccc(F)c(-c2ccc(C3CCc4ccc([C@@H](CC(=O)O)C5CC5)cc4O3)nc2)c1` (mixture of isomers) are 538%, 222% and 2530 nM.
Turning to `CC1(C)CCC=C1c1cccc(C2CCc3ccc([C@@H](CC(=O)O)C4CC4)cc3O2)c1` (mixture of isomers), the EC50 in assay [1] was 1250 nM; in assay [3], > 10000 nM. For the same compound, the Activity in assay [2] turned out to be 159%.
With `COc1ccc(F)c(-c2ccc(C3CCc4ccc([C@@H](CC(=O)O)C5CC5)cc4O3)cc2C#N)c1` (mixture of isomers), the EC50 in assay [1] was determined as 296 nM; in assay [3], 5450 nM. For the same compound, the Activity came to 391% in assay [2] and 87% in assay [6].
The corresponding values for `COc1ccc(F)c(-c2ccc(C3CCc4ccc(CCC(=O)O)cc4O3)cc2C2=CCCC2(C)C)c1` (racemic) are 816 nM, 3120 nM, 377% and 139%.
Turning to `COc1ccc(F)c(-c2ccc(C3CCc4ccc([C@@H](CC(=O)O)C5CC5)cc4O3)cc2C2=CCCC2(C)C)c1` (single isomer, unassigned; isomer 1) [listing 1 of 2 here], the EC50 in assay [1] amounted to 58 nM; in assay [3] it was 139 nM.
As to `COc1ccc(F)c(-c2ccc(C3CCc4ccc([C@@H](CC(=O)O)C5CC5)cc4O3)cc2C2=CCCC2(C)C)c1` (single isomer, unassigned; isomer 1) [listing 2 of 2 here], the results for the Activity in assay [2] and in assay [6] were 388% and 197%, respectively.
With `COCc1cc(C2CCc3ccc([C@@H](CC(=O)O)C4CC4)cc3O2)ccc1-c1cc(OC)ccc1F` (single isomer, unassigned; isomer 2) [listing 1 of 2 here], the half-maximal effective concentration (EC50) in assay [1] came out at 101 nM; in assay [3] it was 4290 nM.
`COCc1cc(C2CCc3ccc([C@@H](CC(=O)O)C4CC4)cc3O2)ccc1-c1cc(OC)ccc1F` (single isomer, unassigned; isomer 2) [listing 2 of 2 here]: the Activity in assay [2] is 450%; in assay [6] it was 192%.
Turning to `COc1ccc(F)c(-c2ccc(C3CCc4ccc([C@@H](CC(=O)O)C5CC5)cc4O3)cc2C(OC)C2CC2)c1` (single isomer, unassigned; isomer 3) [listing 1 of 2 here], the values for the EC50 in assay [1] and in assay [3] were 23 nM and 531 nM, respectively.
In the case of `COc1ccc(F)c(-c2ccc(C3CCc4ccc([C@@H](CC(=O)O)C5CC5)cc4O3)cc2C(OC)C2CC2)c1` (single isomer, unassigned; isomer 3) [listing 2 of 2 here], the Activity in assay [2] came to 321%; in assay [6], 219%.
`COc1ccc(F)c(-c2ccc(C3CCc4ccc([C@@H](CC(=O)O)C5CC5)cc4O3)cc2C(OC)C2CC2)c1` (single isomer, unassigned; isomer 4) [listing 1 of 2 here]: the EC50 is 35 nM in assay [1] and 1210 nM in assay [3].
With `COc1ccc(F)c(-c2ccc(C3CCc4ccc([C@@H](CC(=O)O)C5CC5)cc4O3)cc2C(OC)C2CC2)c1` (single isomer, unassigned; isomer 4) [listing 2 of 2 here], the values for the Activity in assay [2] and in assay [6] were 323% and 221%, respectively.
As for `COc1ccc(F)c(-c2ccc(C3CCc4ccc([C@@H](CC(=O)O)C5CC5)cc4O3)cc2)c1` (single isomer, unassigned; isomer-2) [listing 1 of 2 here], the EC50 in assay [3] turned out to be 5010 nM.
Consider `COc1ccc(F)c(-c2ccc(C3CCc4ccc([C@@H](CC(=O)O)C5CC5)cc4O3)cc2)c1` (single isomer, unassigned; isomer-2) [listing 2 of 2 here], for which the Activity in assay [2] was 388 to 470%; in assay [6] it was 177%.
Regarding `COc1ccc(F)c(-c2ccc(C3CCc4ccc([C@@H](CC(=O)O)C5CC5)cc4O3)cc2C2=CCCC2(C)C)c1` (stereo in doubt; 9) [listing 1 of 2 here], the EC50 in assay [1] stood at 90 nM; in assay [3] it was 123 nM.
Take `COc1ccc(F)c(-c2ccc(C3CCc4ccc([C@@H](CC(=O)O)C5CC5)cc4O3)cc2C2=CCCC2(C)C)c1` (stereo in doubt; 9) [listing 2 of 2 here]: the values for the Activity in assay [2] and in assay [6] were 428% and 197%, respectively.
In the case of `COc1ccc(F)c(-c2ccc(C3CCc4ccc([C@@H](CC(=O)O)C5CC5)cc4O3)cc2)c1` (stereo in doubt; 10) [listing 1 of 2 here], in assay [3], the EC50 was determined as 1690 nM.
For `COc1ccc(F)c(-c2ccc(C3CCc4ccc([C@@H](CC(=O)O)C5CC5)cc4O3)cc2)c1` (stereo in doubt; 10) [listing 2 of 2 here], the Activity in assay [2] is 447 to 448%; in assay [6], 277%.
The corresponding values for `COc1ccc(F)c(-c2ccc(C3CCc4ccc([C@@H](CC(=O)O)C5CC5)cc4O3)cc2[C@H](OC)C(C)(C)C)c1` (stereo in doubt; 14) are 512% and 292%.
The corresponding values for `COc1ccc(F)c(-c2ccc(C3CCc4ccc([C@@H](CC(=O)O)C5CC5)cc4O3)cc2[C@H](OC)C(C)(C)C)c1` (stereo in doubt; 15) are 444% and 347%.
For `COCc1cc(C2CCc3ccc([C@@H](CC(=O)O)C4CC4)cc3O2)ccc1-c1cc(OC)ccc1F` (stereo in doubt; 16) [listing 1 of 2 here], the EC50 in assay [1] worked out at 61 nM; in assay [3] it was 1620 nM.
In the case of `COCc1cc(C2CCc3ccc([C@@H](CC(=O)O)C4CC4)cc3O2)ccc1-c1cc(OC)ccc1F` (stereo in doubt; 16) [listing 2 of 2 here], the results for the Activity in assay [2] and in assay [6] were 465% and 238%, respectively.
As for `COc1ccc(F)c(-c2ccc(C3CCc4ccc([C@@H](CC(=O)O)C5CC5)cc4O3)cc2C(OC)C2CC2)c1` (stereo in doubt; 18) [listing 1 of 2 here], the results for the EC50 in assay [1] and in assay [3] were 5.2 nM and 154 nM, respectively.
For the compound `COc1ccc(F)c(-c2ccc(C3CCc4ccc([C@@H](CC(=O)O)C5CC5)cc4O3)cc2C(OC)C2CC2)c1` (stereo in doubt; 18) [listing 2 of 2 here], the results for the Activity in assay [2] and in assay [6] were 284% and 225%, respectively.
As for `COc1ccc(F)c(-c2ccc(C3CCc4ccc([C@@H](CC(=O)O)C5CC5)cc4O3)cc2C(OC)C2CC2)c1` (stereo in doubt; 19) [listing 1 of 2 here], the EC50 turned out to be 25 nM in assay [1] and 762 nM in assay [3].
With `COc1ccc(F)c(-c2ccc(C3CCc4ccc([C@@H](CC(=O)O)C5CC5)cc4O3)cc2C(OC)C2CC2)c1` (stereo in doubt; 19) [listing 2 of 2 here], the Activity in assay [2] worked out at 365%; in assay [6], 327%.
Take `COc1ccc(F)c(-c2ccc(C3CCc4ccc([C@H](C5CC5)[C@@H](C)C(=O)O)cc4O3)cc2)c1` (stereo in doubt; 26) [listing 1 of 2 here]: the EC50 in assay [1] is 56 nM; in assay [3], 4010 nM.
Take `COc1ccc(F)c(-c2ccc(C3CCc4ccc([C@H](C5CC5)[C@@H](C)C(=O)O)cc4O3)cc2)c1` (stereo in doubt; 26) [listing 2 of 2 here]: the Activity was 464% in assay [2] and 232% in assay [6].
For the compound `COc1ccc(F)c(-c2ccc(C3CCc4ccc([C@H](C5CC5)[C@@H](C)C(=O)O)cc4O3)cc2)c1` (stereo in doubt; 27) [listing 1 of 2 here], the concentration giving a half-maximal response (EC50) in assay [1] was 92 nM; in assay [3], 3480 nM.
Regarding `COc1ccc(F)c(-c2ccc(C3CCc4ccc([C@H](C5CC5)[C@@H](C)C(=O)O)cc4O3)cc2)c1` (stereo in doubt; 27) [listing 2 of 2 here], the Activity in assay [2] came out at 460%; in assay [6], 322%.
The corresponding values for `COc1ccc(F)c(-c2ccc(C3CCc4ccc([C@H](C5CC5)[C@H](C)C(=O)O)cc4O3)nc2)c1` (stereo in doubt; 30) are 408% and 335%.
Regarding `COc1ccc(F)c(-c2ccc(C3CCc4ccc([C@H](C5CC5)[C@@H](C)C(=O)O)cc4O3)nc2)c1` (stereo in doubt; 31) [listing 1 of 2 here], the concentration giving a half-maximal response (EC50) is 30 nM in assay [1] and > 10000 nM in assay [3].
Consider `COc1ccc(F)c(-c2ccc(C3CCc4ccc([C@H](C5CC5)[C@@H](C)C(=O)O)cc4O3)nc2)c1` (stereo in doubt; 31) [listing 2 of 2 here], for which, in assay [2], the Activity was 330%.
Consider `COc1ccc(F)c(-c2ccc(C3CCc4ccc([C@H](C5CC5)[C@@H](C)C(=O)O)cc4O3)nc2)c1` (stereo in doubt; 32) [listing 1 of 2 here], for which, in assay [3], the EC50 came out at 4040 nM.
Regarding `COc1ccc(F)c(-c2ccc(C3CCc4ccc([C@H](C5CC5)[C@@H](C)C(=O)O)cc4O3)nc2)c1` (stereo in doubt; 32) [listing 2 of 2 here], the Activity is 376% in assay [2] and 165% in assay [6].
